# Compounds with a hit are over-represented: about 3% of the library has one in this group of screens.
# T cruzi repl: inhibitors of intracellular T. cruzi growth, primary screen, luminescence, NIH3T3 host cells | inhibition, % (test concentration not listed) | AID 1885, 2009 | hit rate 1.4% among 300,000 | T. cruzi beta-gal in NIH3T3, 90 h;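 active means mean inhibition across valid replicates above about 55%, limit read from the data; inconclusive means mean below that limit but half or more replicates reach it; inactive means mean below it, under half of replicates reach it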;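 further: signal also drops with host cell toxicity which is not excluded here; 0% = plate median of DMSO wells and 100% = zero luminescence signal; higher percent means less beta-gal luminescence so fewer parasites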
#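 assay system = mouse NIH/3T3 fibroblasts infected with β-gal-expressing T. cruzi Tulahuen C4 | input = 5,000 NIH/3T3 host cells per well | buffer or medium = DMEM plus 2% FBS | timing = 3 h host attachment, then at least 90 h co-culture | measured by = GalScreen luminescence, 60 min | evaluation = luminescence reflecting intracellular parasite burden, expressed as percent inhibition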
# CaV13 FRET inh: Disruptors of the CACNA1D IQ motif to Ca2+-dependent inactivation inhibitor domain association, primary screening, Förster resonance energy transfer in intact living …. HEK cells, CFP/YFP FRET ICDI-IQ, plate reader, 10 min; percent FRET-ratio fall versus neutral wells. hit rate 0.098% among 340,000. inhibition, % at 12.3 µM;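 active means mean replicate inhibition of at least 30% and at least 1% of replicates passing that level; inconclusive means only one of the two criteria is met; inactive means neither criterion is met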;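 further: 0% = median of the neutral control wells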
# PfHsp90 set2: growth inhibition of PfHsp90-expressing yeast, primary screen, antimalarial PfHsp90 inhibitor project, S. cerevisiae, BacTiter-Glo luminescence, single point, set 2; hit rate 0.32% among 310,000; inhibition, % at 9.4 µM; BacTiter-Glo ATP, 48 h; yeast lacking PDR1 and PDR3 efflux regulators;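 active means every replicate shows inhibition above about 80%, whatever the replicate mean, limit read from the data; inconclusive means mean inhibition reaches the set limit but some replicate falls short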;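 further: 0% = DMSO neutral controls and 100% = 20 µM radicicol positive controls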
# PvdQ inh: P. aeruginosa PvdQ acylase inhibitors, primary screen, biochemical, fluorescence, plate reader and imaging, single point; PvdQ acylase [Pseudomonas aeruginosa LESB58]; inhibition, % at 10 µM; hit rate 0.063% among 340,000; AID 488965, 2010; purified PvdQ acylase; in the data active means inhibition above about 30%, passing the limit was not always enough; inconclusive means no clear call, values can overlap the other calls;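 further: 0% = vehicle neutral wells and 100% = reference inhibitor wells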
# Glyco luc inh: increase of ERlucT glycosylation luciferase signal, primary screen, N-linked glycosylation inhibitor project, D54 ERlucT cells, luminescence, set 2 | D54 ERlucT glycosylation luciferase reporter, 24 h; percent of 100 nM tunicamycin response | hit rate 0.23% among 360,000 | reporter increase, % at 12.5 µM;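 active means mean luciferase reporter signal, scaled so untreated is 0 and the glycosylation-blocking control 100, at or above a set limit in every replicate; inconclusive means mean reaches the limit but not every replicate does; inactive means mean below the limit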;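 further: luciferase carries N-glycosylation sites so blocking glycosylation raises the light; 0% = median of neutral control wells and 100% = median of 100 nM tunicamycin wells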
# HSF1 activator: HSF-1 activators, primary screen, NIH3T3-HGL cells, MG132 stress, luminescence, single point; activation, % at 9 µM; hit rate 1.7% among 300,000; AID 504408, 2011; NIH3T3-HGL HSF-1 luciferase reporter, 8 h; 100% = twice DMSO control signal;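 active means mean replicate activation of at least 50% with a set share of replicates each reaching 50%; inconclusive means only one of those two conditions met; inactive means mean below 50% and too few replicates reaching it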;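 further: 0% = median of the neutral control wells and 100% = twice that signal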
# The depositor's hits bear a star; ? = inconclusive; . = no result given.
SMILES,T cruzi repl,CaV13 FRET inh,PfHsp90 set2,PvdQ inh,Glyco luc inh,HSF1 activator
CC(C)N1CCN(Cc2ccc(-c3ccccc3Cl)o2)CC1CCO (stereo not given),64*,-4,4,-14,-1,23
COc1ccc(N(C)S(=O)(=O)c2cccc(C(=O)NCC3CCCCC3)c2)cc1,69*,10,-6,-10,-6,4
CCCc1ccc(Oc2cn[nH]c2-c2ccc(O)c(C)c2O)cc1,45,.,142*,-3,-8,14
CCS(=O)(=O)N(C)C[C@@H]1OCc2ccccc2-c2c(n(C)c3ccccc23)C(=O)N([C@H](C)CO)C[C@@H]1C,.,-6,.,.,.,.
O=C(C(=O)N1CCC(CNC(=O)C2COc3ccccc3O2)CC1)c1cc2ccccc2o1 (stereo not given),.,-12,.,.,.,.
O=C1c2ccccc2S(=O)(=O)N1CC1CC(c2ccc(Cl)cc2)=NO1 (stereo not given),14,-2,26,-7,0,82*
O=C(Nc1ccc2ncccc2c1)c1cccc(Br)c1,1,-4,-11,10,-3,?
CC(C)[C@H](NC(=O)c1cccs1)C(=O)N1CCC[C@H]1C(=O)NCc1ccccc1,.,-5,.,.,.,.
CCCCCCOC(=O)Sc1nc2ccccc2o1,-2,-3,128*,-11,-1,18
O=C(CSc1ncnc2c1nnn2Cc1ccc(F)cc1)NCC1CCCO1 (stereo not given),-15,-4,1,0,2,63*
O=C(CCc1nnc(Cc2ccc(-c3ccccc3)cc2)o1)N1CCCC1,6,5,5,1,0,70*
C/C(N)=C(/C#N)C(=O)CSc1nn(-c2ccc(Cl)cc2)c(=S)s1,21,-2,1,2,-5,99*
O=[N+]([O-])c1ccccc1/C=C/c1ccc2ccccc2n1,-11,-3,-14,-5,-8,98*
C[C@@H]1Cn2cnc(C(=O)N[C@@H](C)c3ccccc3)c2C(=O)N1,.,-7,.,.,4,.
c1ccc(CCn2c(SCc3ccccc3)nnc2-c2ccncc2)cc1,32,-5,21,13,0,8
Cc1ccc(NC(=O)Nc2ccc3c(c2)N(C)C(=O)CS3)nc1,-16,-8,-29,-16,17,7
O=C(NCc1cccc(Cl)c1)c1cccc(S(=O)(=O)N2CCCC2)c1,.,-9,-4,-14,-4,.
CC(C)C[C@H](NC(=O)/C=C/[C@H]1O[C@@H](n2ccc(=O)[nH]c2=O)[C@H](O)[C@@H]1O)C(=O)O,.,-7,.,.,-3,.
C=CCc1ccccc1OCC(O)CN1CCN(CCN2C(=O)c3cccc4cccc(c34)C2=O)CC1 (stereo not given),44,-5,48,-9,23,61*
O=C1c2ccccc2S(=O)(=O)N1CC1CC(c2ccccc2)=NO1 (stereo not given),6,-3,-6,7,-2,.
CCc1nc(Nc2cccc(O)c2)c2oc3ccccc3c2n1,5,.,5,-29,12,12
O=[N+]([O-])c1cccc(-c2nc3ccc([N+](=O)[O-])cc3[nH]2)c1,23,-7,2,-10,-1,-9
Cc1c(C(=O)Nc2cccc([N+](=O)[O-])c2)csc1-c1ccccc1,60*,-5,.,2,-21,41
CCCc1nc2ccccc2c(C(=O)OCC(=O)N2CCc3ccccc32)c1CC,58*,-4,9,-8,-1,-4
Brc1ccc(CNc2ccc3ncccc3c2)cc1,35,-8,4,-10,-3,79*
SMILES,T cruzi repl,CaV13 FRET inh,PfHsp90 set2,PvdQ inh,Glyco luc inh,HSF1 activator
CCN(c1ccccc1)S(=O)(=O)c1ccc(C(=O)Nc2nnc(C3CC3)o2)cc1,72*,-4,0,-4,1,15
COc1ccc(-c2cc(-c3ccccc3)c(C#N)c(S(C)=O)n2)cc1 (stereo not given),-25,-3,5,-14,23,146*
O=C(Nc1nc2ccc(F)cc2s1)c1ccccn1,52,-4,.,.,.,110*
CN1CCN(C(c2ccccn2)c2cc(Cl)c3cccnc3c2O)CC1 (stereo not given),?,-5,103*,-10,10,-19
CSCCC(NC(=O)COc1ccccc1)C(=O)NCC(C)(C)N1CCOCC1 (stereo not given),.,-12,.,.,-1,.
Cc1ccc(-n2cc(CNCCCn3ccnc3C)c(-c3ccc(F)cc3)n2)cc1,84*,-3,.,-16,-5,10
NC(=O)c1ccccc1N/C=C/C(=O)c1ccc(F)cc1,0,-3,6,-11,-10,41
CCCCCc1c(CC)ncn1CCc1ccccc1OC,.,-5,.,.,.,.
Cn1cc(Cc2ccccc2)c(=O)c(Cc2ccccc2)c1,.,-6,10,13,-1,.
Oc1[nH]c2ccc(Br)cc2c1N=NC(=S)N1CCOCC1,55*,-2,-115,8,-15,240*
C[C@H]1CN([C@@H](C)CO)C(=O)c2cc(Br)cnc2O[C@@H]1CN(C)C(=O)Nc1ccc(C(F)(F)F)cc1,.,-6,.,.,1,.
COc1cc(F)ccc1-c1csc(C(O)c2ccc(F)cc2)n1 (stereo not given),.,-10,.,.,1,.
COC(=O)[C@]12C[C@H](CC(=O)NCC3CCCCC3)C(=O)N(CCc3ccc(OC)c(OC)c3)C1=C[C@H](C(C)(C)C)O[C@@H]2C,.,-6,.,.,.,.
COc1ccc(Cn2c(-c3ccc(Br)cc3)c[n+]3ccccc23)cc1,70*,-8,8,18,-3,62*
COc1ccc(C#Cc2c(-c3ccccc3OC)oc3ccccc23)cc1,.,-5,.,.,.,.
CCCOc1ccc(F)cc1-c1cc(C(=O)NCc2cccc(Cl)c2)[nH]n1,.,-10,.,.,-1,.
CCOc1cc(OCC)cc(C(=O)N2CCC[C@H]2C(=O)N2CCC[C@H]2C(=O)NCc2ccccn2)c1,.,-6,.,.,.,.
C=CCNC(=O)CSc1ccc(Cl)cc1,-5,-4,13,-9,0,-8
COc1ccc(CC(=O)Nc2ccc(S(=O)(=O)N(C)C3CCN(C)CC3)cc2)cc1,.,-5,-24,-18,1,.

# Screening data as filed in PubChem BioAssay.
